A selection: hits, their analogues and other compounds. The true share with any hit is near 5.9%.
Pf Dd2 growth – P. falciparum Dd2 growth inhibitors, primary screen, SYBR Green fluorescence, single dose replicates. activity change, % at 10 µM. 72 h; stronger effect = lower value. AID 1159554, 2015. 94,000 tested, 2.3% active; in the data active means activity change below about -80%; inconclusive means no clear call, values can overlap the other calls
GASC1 inh – inhibitors of GASC-1 (KDM4C) histone demethylase, primary screen, biochemical, single concentration HTS | AID 720574, 2013 | inhibition, % at 12.5 µM | GST-KDM4C 2-372, H3K9me3 peptide, LANCE TR-FRET | 96,000 tested, 0.15% active;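 active means mean replicate inhibition above about 25%, with at least 55% of replicates also reaching it, limit read from the data, passing the limit was not always enough; inconclusive means only one of those two conditions met; inactive means neither condition met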
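Compound: one test concentration per compound; Material: GST-GASC-1 enzyme fragment 2-372; Amount: GASC-1 enzyme at 10 nM final in reaction; Also added: H3K9me3 peptide substrate, Fe(II), 2-oxoglutarate; Technique: LANCE TR-FRET; Times: 30 min demethylation and 1 h detection at room temperature.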
T cruzi growth-1 – T. cruzi intracellular proliferation inhibitors, primary screen, cell-based, beta-gal Tulahuen parasites, NIH3T3 host, luminescence | T. cruzi beta-gal in NIH3T3, GalScreen luminescence, 90 h | inhibition, % at 8.34 µM | 77,000 tested, 5.9% active | AID 624255, 2012;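 active means mean inhibition above about 93%, with at least 55% of replicates each passing it, limit read from the data, passing the limit was not always enough; inconclusive means only one of those two conditions holds; inactive means neither condition holds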
IDH1 R132H inh – inhibitors of IDH1 R132H reductase, primary screen, biochemical, plate reader, single point | 70,000 tested, 0.18% active | diaphorase/resazurin fluorescence, 60 min | inhibition, % at 10 µM; in the data active means inhibition above about 34%; inconclusive means no clear call, values can overlap the other calls; inactive means below about 11%;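 further: 0% = DMSO and 100% = no enzyme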
Target sequence (O75874 whole entry R132H): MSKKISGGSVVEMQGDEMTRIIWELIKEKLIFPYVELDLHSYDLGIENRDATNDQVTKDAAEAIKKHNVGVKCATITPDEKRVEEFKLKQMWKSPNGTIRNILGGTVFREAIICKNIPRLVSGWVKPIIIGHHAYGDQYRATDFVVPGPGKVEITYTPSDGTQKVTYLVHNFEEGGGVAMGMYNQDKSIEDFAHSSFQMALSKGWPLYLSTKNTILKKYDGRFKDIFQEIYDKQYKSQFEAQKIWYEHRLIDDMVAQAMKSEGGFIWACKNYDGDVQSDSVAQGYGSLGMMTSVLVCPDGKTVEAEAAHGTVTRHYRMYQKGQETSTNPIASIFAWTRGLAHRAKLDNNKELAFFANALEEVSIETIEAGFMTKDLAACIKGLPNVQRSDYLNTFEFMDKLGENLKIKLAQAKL
T cruzi growth-2 – T. cruzi intracellular proliferation inhibitors, confirmation, cell-based, NIH3T3 host, beta-gal parasite, luminescence, cherry-pick; shares compounds with T cruzi growth-1; T. cruzi beta-gal in NIH3T3, GalScreen luminescence, 90 h; inhibition, % at 8.35 µM; 5,600 tested, 72% active; AID 651739, 2012;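 active means mean replicate inhibition above about 95% and at least 55% of replicates individually reaching it, limit read from the data; inconclusive means only one of the two criteria is met; inactive means neither criterion is met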
T cruzi growth-3 – inhibitors of intracellular T. cruzi replication, confirmation, NIH3T3 host cells, beta-gal parasites, cherry-pick, set 2; shares compounds with T cruzi growth-1; T. cruzi beta-gal in NIH3T3, GalScreen luminescence, 90 h; inhibition, % at 2.09 µM; 5,600 tested, 21% active; AID 651740, 2012;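 active means mean inhibition above about 95%, with at least 55% of replicates also reaching it, limit read from the data; inconclusive means meets just one of the two conditions; inactive means meets neither condition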;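 further: plate controls were neutral control median for no effect and positive control median for full effect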
3T3 cytotox – cytotoxicity in mouse NIH/3T3 fibroblasts, confirmation, cytotoxicity control for T. cruzi proliferation inhibitor project, cell-based, cherry-pick, single point; shares compounds with T cruzi growth-1; cytotoxicity (signal decrease), % at 8.35 µM; 5,600 tested, 14% active; NIH/3T3 viability, CellTiter-Glo ATP luminescence, 90 h;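 active means mean signal decrease across replicates above about 35% based on untreated-well scatter, with enough replicates individually passing, limit read from the data; inconclusive means no rule stated though some were filed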;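 further: 0% = median of neutral control wells and 100% = median of positive control wells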
NIH3T3 tox 2 – NIH/3T3 fibroblast cytotoxicity, confirmation, cytotoxicity control, cell-based, cherry-pick, single point, set 2 | shares compounds with T cruzi growth-1 | NIH/3T3 viability, CellTiter-Glo ATP luminescence, 90 h | inhibition, % at 24.9 µM | 5,600 tested, 56% active | AID 651744, 2012;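 active means mean loss of cell viability signal at or above a set limit, and enough replicates individually reaching it; inconclusive means meets only the mean limit or only the replicate share; inactive means meets neither condition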;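 further: 0% = median of neutral control wells and 100% = median of positive control wells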
* hit, by the source's call; ? = inconclusive; . = no result given.

SMILES	Pf Dd2 growth	GASC1 inh	T cruzi growth-1	IDH1 R132H inh	T cruzi growth-2	T cruzi growth-3	3T3 cytotox	NIH3T3 tox 2
COCC#Cc1ccc([C@H]2[C@H](CO)N3CCCCN(Cc4cncnc4)C[C@@H]23)cc1	15	-1	115*	.	98*	48	-11	-9
C[C@H](O)C#Cc1ccc([C@H]2[C@H]3CN(C(=O)c4ccc(F)cc4)CCCCN3[C@H]2CO)cc1	5	-1	27	.	.	.	.	.
COc1ccc(S(=O)(=O)N(C)C[C@H]2OCCCC[C@@H](C)Oc3ccc(NS(=O)(=O)c4cn(C)cn4)cc3C(=O)N([C@@H](C)CO)C[C@H]2C)cc1	-48	-1	103*	.	107*	33	-27	-14
C[C@@H]1CN([C@@H](C)CO)C(=O)c2cccc(NC(=O)c3ccc(-c4nccs4)cc3)c2O[C@H]1CN(C)C(=O)Nc1ccc(F)cc1	-27	2	4	-2	.	.	.	.
COc1ccc(NC(=O)Nc2ccc3c(c2)C(=O)N([C@H](C)CO)C[C@@H](C)[C@H](CN(C)S(=O)(=O)c2ccc(OC)cc2)OCCCC[C@H](C)O3)cc1	9	0	-14	-1	.	.	.	.
CCCNC(=O)N1[C@@H](CO)[C@@H](c2ccccc2)[C@@H]1CNC(=O)c1cccc(F)c1	-71	-2	122*	.	81	-9	6	40*
CCCOc1ccc(-c2nc(SCC(N)=O)n[nH]2)cc1	.	.	.	0	.	.	.	.
C[C@H](CO)N1C[C@H](C)[C@H](CN(C)S(=O)(=O)c2ccccc2)Oc2ncc(C#Cc3ccc(C(F)(F)F)cc3)cc2C1=O	-51	-6	92*	1	107*	81	32	32*
C[C@@H]1CCCCO[C@H](CN(C)C(=O)Nc2cccc3ccccc23)[C@H](C)CN([C@H](C)CO)C(=O)c2cc(NS(=O)(=O)c3ccc(Cl)cc3)ccc2O1	-76	-2	105*	-1	108*	113*	9	-1
C[C@H](CO)N1C[C@H](C)[C@@H](CN(C)Cc2ccncc2)OCCCC[C@H](C)Oc2ccc(NC(=O)Nc3ccc(C(F)(F)F)cc3)cc2C1=O	-25	-1	101*	-1	103*	82	-29	42*
C[C@@H]1CN([C@H](C)CO)C(=O)c2cc(NC(=O)Nc3cccc4ccccc34)ccc2O[C@@H](C)CCCCO[C@@H]1CN(C)Cc1ccccc1	-66	-2	.	2	.	.	.	.
COCc1cn(CC[C@@H]2CC[C@@H](NC(=O)c3ccncc3)[C@@H](CO)O2)nn1	2	-1	127*	1	22	-29	-1	-13
COc1cc(OC)c2c(=O)c(OC)c(-c3ccccc3)oc2c1	.	.	.	0	.	.	.	.
C[C@H](CO)N1C[C@H](C)[C@H](CN(C)C(=O)Nc2ccc(C(F)(F)F)cc2)Oc2c(NC(=O)c3ccc(-c4nccs4)cc3)cccc2C1=O	-44	-5	116*	.	102*	72	31	84*
Cc1cccc(C)c1OCC(=O)Nc1sc(C)c(C)c1C(N)=O	.	.	.	0	.	.	.	.
C[C@@H]1CN([C@@H](C)CO)S(=O)(=O)c2ccc(C#CC3CCCCC3)cc2O[C@H]1CN(C)C(=O)Cc1ccncc1	-70	0	?	66*	103*	78	17	103*
Cc1cccc(-c2ccc([C@H]3[C@H](CO)N4CCCCN(Cc5cccnc5)C[C@@H]34)cc2)c1	-64	.	104*	.	106*	68	22	101*
C[C@@H]1CN([C@@H](C)CO)S(=O)(=O)c2ccc(-c3ccncc3)cc2O[C@H]1CN(C)Cc1cncnc1	6	0	108*	0	104*	104*	3	45*
Cc1cc(Cl)ccc1OCC(=O)Nc1cc(Cl)ccc1C(=O)O	.	.	.	-1	.	.	.	.
COc1ccc(NC(=O)Nc2ccc3c(c2)C(=O)N([C@H](C)CO)C[C@H](C)[C@@H](CN(C)C(=O)Nc2ccc4c(c2)OCO4)OCCCC[C@H](C)O3)cc1	-25	1	43	1	.	.	.	.
CO[C@@H]1CN(C)C(=O)c2ccc(NC(=O)Nc3cccc(Cl)c3)cc2OC[C@H](C)NC[C@@H]1C	-26	13	14	0	.	.	.	.
C/C=C/c1ccc(C2[C@@H]3CN(C(=O)Nc4ccc(F)cc4)C[C@H]2N3)cc1 (stereo partly drawn)	-54	0	.	.	.	.	.	.
COc1cc2c(cc1O)CCC1C2CCC2(C)C(O)CCC12 (stereo not drawn)	.	.	.	0	.	.	.	.
CO[C@@H]1CN(C)C(=O)c2cc(NC(=O)Nc3ccc(Cl)c(Cl)c3)ccc2OC[C@H](C)NC[C@H]1C	-77	-2	-61	.	.	.	.	.
COc1ccc(S(=O)(=O)N(C)C[C@@H]2OCCCC[C@@H](C)Oc3ccc(NC(=O)C4CCCCC4)cc3C(=O)N([C@@H](C)CO)C[C@H]2C)cc1	-69	0	106*	1	107*	40	9	21
SMILES	Pf Dd2 growth	GASC1 inh	T cruzi growth-1	IDH1 R132H inh	T cruzi growth-2	T cruzi growth-3	3T3 cytotox	NIH3T3 tox 2
C[C@H](O)C#Cc1ccc([C@@H]2[C@H]3CN(C(=O)c4ccc5c(c4)OCO5)CCCCN3[C@H]2CO)cc1	17	2	33	.	.	.	.	.
O=C(NCCCn1ccnc1)c1cc(-c2ccccn2)nc2ccc(Br)cc12	.	.	.	24	.	.	.	.
C[C@@H]1CN([C@@H](C)CO)C(=O)c2cccc(NC(=O)C3CCOCC3)c2O[C@H]1CN(C)C(=O)Nc1ccc(C(F)(F)F)cc1	9	-1	99*	2	-42	17	4	29*
CS(=O)(=O)N(CC(=O)Nc1ccc2ccccc2c1)c1cccc2ccccc12	.	.	.	0	.	.	.	.
C[C@@H]1CN([C@H](C)CO)S(=O)(=O)c2ccc(-c3ccc(C#N)cc3)cc2O[C@@H]1CN(C)C(=O)Nc1cc(F)ccc1F	-45	1	115*	0	92	-7	-3	77*
CCCC#Cc1ccc([C@H]2[C@H](C#N)N(S(=O)(=O)c3cccc(F)c3)[C@H]2CO)cc1	-35	0	98*	.	103*	105*	7	59*
C[C@H](CO)N1C[C@H](C)[C@@H](CN(C)Cc2ccc3c(c2)OCO3)Oc2cc(C#CCN(C)C)ccc2S1(=O)=O	-16	0	103*	0	110*	58	?	105*
Cc1c(-n2c(/C=C\c3ccc([N+](=O)[O-])o3)nc3ccccc3c2=O)c(=O)n(-c2ccccc2)n1C	.	.	.	-1	.	.	.	.
